The EC50 is the concentration needed to bring the measured effect to its halfway point. Usually bioavailability stands for the share of a dose that reaches the circulation, judged against a reference dose that is usually intravenous. In general, CL/F refers to clearance divided by bioavailability, as obtained after extravascular dosing.

Data on nine compounds can be found in ChEMBL document CHEMBL1156194, “Discovery of a new series of Aurora inhibitors through truncation of GSK1070916” (Bioorg Med Chem Lett, 2010).

Data set [1] deals with Aurora kinase B/Inner centromere protein (Homo sapiens, UniProt Q96GD4). In words: Inhibition of human recombinant aurora B/INCENP complex after 120 mins by IMAP fluorescence polarization assay. Format: protein-complex assay. For orientation: Fluorescence polarisation rises when a labelled molecule tumbles more slowly, as on binding a larger partner.
Data set [2] concerns the target T1, Aurora kinase A/Targeting protein for Xklp2 (Homo sapiens, UniProt O14965).
T1 sequence (O14965 whole entry): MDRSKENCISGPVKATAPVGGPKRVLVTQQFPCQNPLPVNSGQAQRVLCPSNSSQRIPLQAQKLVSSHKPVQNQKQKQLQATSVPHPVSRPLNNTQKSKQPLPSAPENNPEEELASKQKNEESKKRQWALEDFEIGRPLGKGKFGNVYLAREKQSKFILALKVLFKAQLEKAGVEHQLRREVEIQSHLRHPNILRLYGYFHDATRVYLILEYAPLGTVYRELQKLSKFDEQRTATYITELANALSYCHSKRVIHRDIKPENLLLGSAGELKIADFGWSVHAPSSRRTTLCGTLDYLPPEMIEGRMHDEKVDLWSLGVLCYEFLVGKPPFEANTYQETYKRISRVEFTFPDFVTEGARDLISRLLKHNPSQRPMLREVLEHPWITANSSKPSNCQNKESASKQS
T1 sequence (Q9ULW0 whole entry): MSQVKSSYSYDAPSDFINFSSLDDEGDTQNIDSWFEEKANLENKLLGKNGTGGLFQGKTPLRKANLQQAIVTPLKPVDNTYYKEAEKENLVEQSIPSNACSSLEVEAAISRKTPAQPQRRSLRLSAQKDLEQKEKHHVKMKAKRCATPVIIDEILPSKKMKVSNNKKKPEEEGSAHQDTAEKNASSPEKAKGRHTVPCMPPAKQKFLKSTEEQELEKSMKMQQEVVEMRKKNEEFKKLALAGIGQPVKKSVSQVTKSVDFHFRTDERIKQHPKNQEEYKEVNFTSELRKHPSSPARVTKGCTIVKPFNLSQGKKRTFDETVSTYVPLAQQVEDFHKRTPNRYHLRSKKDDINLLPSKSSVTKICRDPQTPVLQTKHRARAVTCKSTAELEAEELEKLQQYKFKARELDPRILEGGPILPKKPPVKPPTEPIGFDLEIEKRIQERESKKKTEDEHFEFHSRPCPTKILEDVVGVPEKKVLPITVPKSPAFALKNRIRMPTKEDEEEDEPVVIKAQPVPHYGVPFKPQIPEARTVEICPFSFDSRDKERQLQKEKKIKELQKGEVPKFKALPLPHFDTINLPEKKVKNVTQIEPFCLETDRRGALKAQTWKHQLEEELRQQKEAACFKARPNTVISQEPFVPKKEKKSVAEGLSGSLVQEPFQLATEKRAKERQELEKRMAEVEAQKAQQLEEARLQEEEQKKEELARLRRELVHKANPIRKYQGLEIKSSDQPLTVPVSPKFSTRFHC
In words: Inhibition of human recombinant aurora A/TPX2 complex after 120 mins by IMAP fluorescence polarization assay. It counts as protein-complex assay.

The subject of data set [3] is A549. In words: Cytotoxicity against human A549 cells in presence of 10% human serum. It counts as functional, cell-based. In short, it runs like this: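 A549 cell proliferation assay run in 10% human serum. EC50 values are averages of at least two experiments, in nM.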
Data set [4] deals with Aurora kinase B (Homo sapiens, UniProt Q96GD4). Kind of data set: Inhibition of aurora B assessed as inhibition of histone H3 phosphorylation by ELISA based cellular mechanistic assay. In short, it runs like this: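 Cellular mechanistic assay: ELISA measuring intracellular Aurora B activity through phosphorylation of histone H3, an Aurora B-specific substrate. IC50 values are averages of at least two experiments.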

Data set [5] can be described thus: Oral bioavailability in rat. It counts as ADME, organism-based. The following applies: in vivo.
Data set [6] concerns A549. Kind of data set: Cell cycle arrest in human A549 cells assessed as 2N DNA accumulation at 5 times EC50 after 48 hrs by FACS analysis relative to control. Format: functional. In short, it runs like this:
(§1)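 A549 lung tumour cells treated at 5× the compound's EC50 from the cell proliferation assay, alongside a DMSO control. Cell cycle profile read after 48 h by FACS. Values are the percentage of cells with sub-2N, 2N, 2N to 4N, 4N and >4N DNA content.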

Data set [7] relates to A549. Kind of data set: Cell cycle arrest in human A549 cells assessed as greater than 4N DNA accumulation at 5 times EC50 after 48 hrs by FACS analysis relative to control. Format: functional. The method, boiled down:
as §1
In general terms: A flow cytometer gives signals particle by particle.

The test system of data set [8] is Rattus norvegicus. Kind of data set: Dose normalized AUC in po dosed rat. Format: ADME, organism-based. The settings on record: in vivo.
For data set [9], the system named is A549. Kind of data set: Cell cycle arrest in human A549 cells assessed as sub-2N DNA accumulation at 5 times EC50 after 48 hrs by FACS analysis relative to control. Format: functional. The method, boiled down: as §1
In data set [10] the test system is A549. In words: Cell cycle arrest in human A549 cells assessed as 4N DNA accumulation at 5 times EC50 after 48 hrs by FACS analysis relative to control. It counts as functional. The method, boiled down: as §1
For data set [11], the system named is A549. Kind of data set: Cell cycle arrest in human A549 cells assessed as 2N to 4N DNA accumulation at 5 times EC50 after 48 hrs by FACS analysis relative to control relative to control. Format: functional. In short, it runs like this:
as §1

Data set [12] can be described thus: Blood clearance in po dosed rat. It counts as ADME, organism-based. The settings on record: whole blood.
For data set [13], the system named is A549. In words: Cell cycle arrest in human A549 cells assessed as malformed bipolar and monopolar spindle mixture accumulation at 110 nM after 24 hrs by immunofluorescent staining microscopy. Format: functional, cell-based. In short, it runs like this:
(§2)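 A549 tumour cells treated at 12, 37 or 110 nM for 24 h. Cells stained with α-tubulin antibody for mitotic spindles, pericentrin antibodies for centrosomes, and […] for DNA. Mitotic phenotype scored by immunofluorescence.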

Data set [14] has as its system A549. Kind of data set: Cell cycle arrest in human A549 cells assessed as multipolar spindle accumulation at 37 nM after 24 hrs by immunofluorescent staining microscopy. It counts as functional, cell-based. In short, it runs like this:
as §2

The subject of data set [15] is A549. In words: Cell cycle arrest in human A549 cells assessed as multipolar spindle accumulation at 12 nM after 24 hrs by immunofluorescent staining microscopy. It counts as functional, cell-based. The method, boiled down:
as §2

The source made the active and inactive calls. The rule behind the calls is not given here. Bounds are passed on as bounds.

Aurora kinase B, sequence (Q96GD4 whole entry): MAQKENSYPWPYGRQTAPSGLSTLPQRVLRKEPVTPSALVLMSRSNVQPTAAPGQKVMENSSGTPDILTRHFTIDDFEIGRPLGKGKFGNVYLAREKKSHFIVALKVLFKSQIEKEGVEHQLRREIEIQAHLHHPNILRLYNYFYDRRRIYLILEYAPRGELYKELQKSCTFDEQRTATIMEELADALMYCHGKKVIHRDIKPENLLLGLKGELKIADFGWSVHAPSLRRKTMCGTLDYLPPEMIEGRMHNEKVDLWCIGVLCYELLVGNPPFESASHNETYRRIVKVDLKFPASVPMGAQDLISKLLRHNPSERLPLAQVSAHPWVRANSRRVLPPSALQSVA
Aurora kinase B/Inner centromere protein, sequence (Q96GD4 whole entry): as above
Aurora kinase B/Inner centromere protein, sequence (Q9NQS7 whole entry, further chain): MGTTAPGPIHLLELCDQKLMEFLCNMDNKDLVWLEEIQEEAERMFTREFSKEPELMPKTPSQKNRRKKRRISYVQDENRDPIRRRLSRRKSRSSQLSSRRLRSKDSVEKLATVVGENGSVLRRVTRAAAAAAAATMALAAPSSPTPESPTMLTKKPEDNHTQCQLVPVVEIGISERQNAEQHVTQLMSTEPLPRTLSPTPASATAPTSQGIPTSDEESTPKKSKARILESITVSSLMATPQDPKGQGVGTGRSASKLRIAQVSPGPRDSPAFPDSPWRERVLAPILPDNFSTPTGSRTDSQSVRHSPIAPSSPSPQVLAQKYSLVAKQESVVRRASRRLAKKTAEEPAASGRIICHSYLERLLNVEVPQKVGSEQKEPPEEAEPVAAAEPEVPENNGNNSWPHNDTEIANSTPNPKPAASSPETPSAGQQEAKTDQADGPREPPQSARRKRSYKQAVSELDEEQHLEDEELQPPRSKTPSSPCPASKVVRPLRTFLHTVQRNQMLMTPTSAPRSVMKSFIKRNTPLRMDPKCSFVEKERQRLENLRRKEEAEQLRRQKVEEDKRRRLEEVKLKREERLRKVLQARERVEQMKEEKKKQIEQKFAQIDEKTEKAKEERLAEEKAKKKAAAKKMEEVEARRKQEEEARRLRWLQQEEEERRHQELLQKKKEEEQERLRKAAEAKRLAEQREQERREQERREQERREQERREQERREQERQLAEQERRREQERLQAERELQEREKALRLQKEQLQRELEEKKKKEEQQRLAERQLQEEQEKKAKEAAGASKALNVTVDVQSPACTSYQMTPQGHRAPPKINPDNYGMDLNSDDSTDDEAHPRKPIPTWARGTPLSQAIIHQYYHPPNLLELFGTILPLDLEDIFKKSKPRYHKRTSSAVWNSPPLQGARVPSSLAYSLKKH

As to `c1cc(-c2cn[nH]c2)c2cc[nH]c2n1`, the IC50 in data set [1] (read-out: IC50) was found to be 782 nM; in data set [2] it was 584 nM; in [4], 13400 nM. The EC50 in data set [3] worked out at 2570 nM.
Compound `CN(C)Cc1ccc(-c2cc3c(-c4cnn(C)c4)ccnc3[nH]2)cc1` returned a bioavailability in [5] of 72%. Also, the Activity is on record as 32% in data set [6]; 2% in data set [7]; 30% in data set [9]; 29% in data set [10]; 7% in [11]. For the same compound, the IC50 in [1] (read-out: IC50) turned out to be 5.9 nM; in data set [2] it was 76 nM; in [4], 169 nM. In [8], this compound displayed an AUC of 139 ng·h/mL/mg/kg. Also, the EC50 in data set [3] worked out at 24 nM. Further, the apparent clearance CL/F in data set [12] came out at 86 mL/min/kg.
For the compound `CCn1cc(-c2ccnc3[nH]c(-c4cccc(CN(C)C)c4)cc23)c(-c2ccc(NC(=O)N(C)C)cc2)n1` [GSK-1070916], the Activity stood at 6% in data set [6]; 47% in data set [7]; 21% in data set [9]; 23% in [10]; 3% in data set [11]. The IC50 in data set [1] (read-out: IC50) was determined as 3.2 nM; in data set [4] it was 32 nM. The EC50 in [3] is 7 nM.
Consider `CCn1cc(-c2ccnc3[nH]ccc23)c(-c2ccc(NC(=O)Nc3ccccc3)cc2)n1`, for which the IC50 in data set [1] (read-out: pIC50 (converted)) was 2 nM.
`CN(C)Cc1cccc(-c2cc3c(-c4cnn(C)c4)c(Cl)cnc3[nH]2)c1`: the outcome in data set [13] and in [14] was Active. Moreover, the Activity in data set [6] stood at 6%; in [7], 30%; in data set [9], 34%; in [10] it was 26%; in data set [11], 4%. For the same compound, the IC50 in [1] (read-out: IC50) was determined as 0.51 nM; in data set [2], 6.2 nM; in data set [4], 67 nM. For the same compound, in [3], the EC50 came to 21 nM.
With `Cn1cc(-c2ccnc3[nH]ccc23)cn1`, the IC50 in data set [1] (read-out: IC50) was determined as 802 nM; in [2], 982 nM; in data set [4] it was 6160 nM. Further, in [3], the EC50 amounted to 11700 nM.
As for `CCn1cc(-c2ccnc3[nH]ccc23)c(-c2ccc(NC(=O)N(C)C)cc2)n1`, the values for the IC50 in [1] (read-out: IC50) and in data set [2] were 26 nM and > 10000 nM, respectively. Also, the EC50 in data set [3] came to 1530 nM.
Regarding `CN(C)Cc1cccc(-c2cc3c(-c4cnn(C)c4)ccnc3[nH]2)c1`, the Activity was found to be 13% in [6]; 3% in data set [7]; 36% in data set [9]; 43% in [10]; 4% in [11]. For the same compound, the IC50 in data set [1] (read-out: IC50) is 5.7 nM; in [2], 128 nM; in [4], 104 nM. Moreover, the EC50 in [3] was 134 nM.
With `CN(C)Cc1ccc(-c2cc3c(-c4cnn(C)c4)c(Cl)cnc3[nH]2)cc1`, the outcome in [15] and in data set [14] was Active. Moreover, the Activity is on record as 14% in data set [6]; 15% in data set [7]; 27% in [9]; 40% in data set [10]; 5% in data set [11]. The figures for the IC50 in [1] (read-out: IC50), in [2] and in data set [4] were 0.61 nM, 7.9 nM and 9 nM, respectively. Moreover, in [3], the EC50 was determined as 13 nM.
